# Assay results: ChEMBL document CHEMBL5724801, “EUbOPEN Chemogenomics Library - Multiplex” (2024)
# Values joined by “and” are separate entries in the source; they are usually repeats but may differ in a detail not shown here. Identical values can stand only once.
# Test system: U2OS
# Test: Multiplex assay against U2OS
# Assay type: toxicity, cell-based
# Conditions: human
# Summary of the method: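 With compound added, live cells were imaged on a CQ1 microscope at 37°C and 5% CO2; staining with Hoechst33342, BioTracker Green Microtubule Cytoskeleton Dye, MitoTracker Red and Annexin V Alexa Fluor 680 had been done at seeding. The CellPathfinder machine-learning gating scheme split cells into Hoechst high-intensity objects or normal cells, normal cells into healthy, pyknosed or fragmented nuclei, and pyknosed cells into mitotic or apoptotic. The tubulin, mitochondrial-mass and membrane-permeability phenotypes are per cents of healthy-nucleus cells.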
# [1] = 12 h, 1 µM, compound concentration 1 uM
# [2] = 12 h, 10 µM, compound concentration 10 uM
# [3] = 24 h, 1 µM, compound concentration 1 uM
# [4] = 24 h, 10 µM, compound concentration 10 uM
# [5] = 48 h, 1 µM, compound concentration 1 uM
# [6] = 48 h, 10 µM, compound concentration 10 uM
smiles,measurement,setting,value
CCCCCC(O)/C=C/[C@H]1C(=O)CC(O)C1C/C=C\CCCC(=O)O (stereo not given in full),Population Apoptotic (%),[1],60% and 88%
same,Population Fragmented Nuclei (%),[1],28% and 15%
same,Population Healthy Nuclei (%),[1],59% and 76%
same,Population Hoechst High Intensity Objects (%),[1],1% and 0%
same,Population Membrane Permeable-Phenotype (%),[1],5% and 8%
same,Population Mitochondria Different-Phenotype (%),[1],4% and 6%
same,Population Normal (%),[1],98% and 99%
same,Population Pyknosed Nuclei (%),[1],12% and 8%
same,Population Tubulin-Different-Phenotype (%),[1],4% and 8%
same,Total Cell Count,[1],203 and 113
same,Population Apoptotic (%),[2],71% and 66%
same,Population Fragmented Nuclei (%),[2],23% and 16%
same,Population Healthy Nuclei (%),[2],69% and 73%
same,Population Hoechst High Intensity Objects (%),[2],2%
same,Population Membrane Permeable-Phenotype (%),[2],8% and 10%
same,Population Mitochondria Different-Phenotype (%),[2],3% and 2%
same,Population Mitotic Cells (%),[2],28% and 33%
same,Population Normal (%),[2],97%
same,Population Pyknosed Nuclei (%),[2],7% and 9%
same,Population Tubulin-Different-Phenotype (%),[2],5% and 4%
same,Total Cell Count,[2],190 and 94
same,Population Apoptotic (%),[3],86% and 90%
same,Population Fragmented Nuclei (%),[3],27% and 16%
same,Population Healthy Nuclei (%),[3],63% and 74%
same,Population Hoechst High Intensity Objects (%),[3],2% and 0%
same,Population Membrane Permeable-Phenotype (%),[3],3% and 5%
same,Population Mitochondria Different-Phenotype (%),[3],0% and 7%
same,Population Mitotic Cells (%),[3],13% and 9%
same,Population Normal (%),[3],98% and 99%
same,Population Pyknosed Nuclei (%),[3],8%
same,Population Tubulin-Different-Phenotype (%),[3],1% and 4%
same,Total Cell Count,[3],250 and 131
same,Population Apoptotic (%),[4],100% and 90%
same,Population Fragmented Nuclei (%),[4],23% and 16%
same,Population Healthy Nuclei (%),[4],66% and 74%
same,Population Hoechst High Intensity Objects (%),[4],1% and 2%
same,Population Membrane Permeable-Phenotype (%),[4],6% and 5%
same,Population Mitochondria Different-Phenotype (%),[4],4% and 1%
same,Population Mitotic Cells (%),[4],0% and 10%
same,Population Normal (%),[4],98% and 97%
same,Population Pyknosed Nuclei (%),[4],9% and 8%
same,Population Tubulin-Different-Phenotype (%),[4],4% and 2%
same,Total Cell Count,[4],216 and 118
same,Population Apoptotic (%),[5],89% and 100%
same,Population Fragmented Nuclei (%),[5],19% and 13%
same,Population Healthy Nuclei (%),[5],71% and 79%
same,Population Hoechst High Intensity Objects (%),[5],2%
same,Population Membrane Permeable-Phenotype (%),[5],4% and 5%
same,Population Mitochondria Different-Phenotype (%),[5],3% and 4%
same,Population Mitotic Cells (%),[5],10% and 0%
same,Population Normal (%),[5],97%
same,Population Pyknosed Nuclei (%),[5],8% and 7%
same,Population Tubulin-Different-Phenotype (%),[5],2% and 3%
same,Total Cell Count,[5],334 and 189
same,Population Apoptotic (%),[6],89% and 100%
same,Population Fragmented Nuclei (%),[6],23% and 21%
same,Population Healthy Nuclei (%),[6],67% and 70%
same,Population Hoechst High Intensity Objects (%),[6],3% and 2%
same,Population Membrane Permeable-Phenotype (%),[6],6% and 7%
same,Population Mitochondria Different-Phenotype (%),[6],3%
same,Population Mitotic Cells (%),[6],10% and 0%
same,Population Normal (%),[6],96% and 97%
same,Population Pyknosed Nuclei (%),[6],9% and 7%
same,Population Tubulin-Different-Phenotype (%),[6],4% and 3%
same,Total Cell Count,[6],302 and 161
COC(=O)c1ccc2c(c1)NC(=O)/C2=C(\Nc1ccc(N(C)C(=O)CN2CCN(C)CC2)cc1)c1ccccc1 [NINTEDANIB],Population Apoptotic (%),[1],50% and 43.75%
same,Population Fragmented Nuclei (%),[1],2.42% and 2.88%
same,Population Healthy Nuclei (%),[1],89.37% and 85.61%
same,Population Hoechst High Intensity Objects (%),[1],0%
same,Population Membrane Permeable-Phenotype (%),[1],1.62% and 4.2%
same,Population Mitochondria Different-Phenotype (%),[1],0% and 14.29%
same,Population Mitotic Cells (%),[1],50% and 56.25%
same,Population Normal (%),[1],100%
same,Population Pyknosed Nuclei (%),[1],8.21% and 11.51%
same,Population Tubulin-Different-Phenotype (%),[1],1.89% and 2.52%
same,Total Cell Count,[1],414 and 139
same,Population Apoptotic (%),[2],48.33% and 44.44%
same,Population Fragmented Nuclei (%),[2],3.26% and 6.04%
same,Population Healthy Nuclei (%),[2],72.3% and 74.18%
same,Population Hoechst High Intensity Objects (%),[2],0%
same,Population Membrane Permeable-Phenotype (%),[2],21.97% and 30.37%
same,Population Mitotic Cells (%),[2],51.67% and 55.56%
same,Population Normal (%),[2],100%
same,Population Pyknosed Nuclei (%),[2],24.44% and 19.78%
same,Population Tubulin-Different-Phenotype (%),[2],64.79% and 29.63%
same,Total Cell Count,[2],491 and 182
same,Population Apoptotic (%),[3],35.56% and 50%
same,Population Fragmented Nuclei (%),[3],1.16% and 2.33%
same,Population Healthy Nuclei (%),[3],90.15% and 79.07%
same,Population Hoechst High Intensity Objects (%),[3],0%
same,Population Membrane Permeable-Phenotype (%),[3],1.07% and 1.47%
same,Population Mitotic Cells (%),[3],64.44% and 50%
same,Population Normal (%),[3],100%
same,Population Pyknosed Nuclei (%),[3],8.69% and 18.6%
same,Population Tubulin-Different-Phenotype (%),[3],1.28% and 1.47%
same,Population Apoptotic (%),[4],62.5% and 65.62%
same,Population Fragmented Nuclei (%),[4],5.58% and 6.29%
same,Population Healthy Nuclei (%),[4],63.02% and 57.14%
same,Population Hoechst High Intensity Objects (%),[4],0%
same,Population Membrane Permeable-Phenotype (%),[4],6.23% and 9%
same,Population Mitotic Cells (%),[4],37.5% and 34.38%
same,Population Normal (%),[4],100%
same,Population Pyknosed Nuclei (%),[4],31.4% and 36.57%
same,Population Tubulin-Different-Phenotype (%),[4],63.93% and 46%
same,Total Cell Count,[4],484 and 175
same,Population Apoptotic (%),[5],57.5% and 53.12%
same,Population Fragmented Nuclei (%),[5],1.52% and 3.23%
same,Population Healthy Nuclei (%),[5],89.14% and 83.87%
same,Population Hoechst High Intensity Objects (%),[5],0%
same,Population Membrane Permeable-Phenotype (%),[5],2.1% and 4.33%
same,Population Mitochondria Different-Phenotype (%),[5],0.26% and 9.62%
same,Population Mitotic Cells (%),[5],42.5% and 46.88%
same,Population Normal (%),[5],100%
same,Population Pyknosed Nuclei (%),[5],9.35% and 12.9%
same,Population Tubulin-Different-Phenotype (%),[5],1.57% and 3.37%
same,Population Apoptotic (%),[6],78.69% and 91.94%
same,Population Fragmented Nuclei (%),[6],1.9% and 1.52%
same,Population Healthy Nuclei (%),[6],54.63% and 51.52%
same,Population Hoechst High Intensity Objects (%),[6],0.24% and 0%
same,Population Membrane Permeable-Phenotype (%),[6],1.74% and 8.82%
same,Population Mitochondria Different-Phenotype (%),[6],29.13% and 51.47%
same,Population Mitotic Cells (%),[6],21.31% and 8.06%
same,Population Normal (%),[6],99.76% and 100%
same,Population Pyknosed Nuclei (%),[6],43.47% and 46.97%
same,Population Tubulin-Different-Phenotype (%),[6],69.57% and 76.47%
